The subject of one test is MGC-803. The experiment in a line: Cytotoxicity against human MGC803 cells after 48 hrs by MTT assay. In kind it is functional, cell-based. The note with it: MGC-803, 48 h. The gist of the method: (§1)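 Cells grown in medium with 10% heat-inactivated FBS, 5% CO2, 37 °C. Compounds given in medium with 1% DMSO at 1.25–20 graded concentrations; 1% DMSO medium served as control. MTT (5 mg/mL) added, formazan dissolved in DMSO, absorbance read at 570/630 nm. Survival expressed relative to negative control. IC50 by Bliss method (n=5), at least three independent experiments, mean ± SD.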
On the technique in general: Tetrazolium assays rely on reduction of a dye to a coloured formazan, in cell work by metabolically active cells.

In another test the test system is NCI-H460. Briefly: Cytotoxicity against human NCI-H460 cells after 48 hrs by MTT assay. It counts as functional, cell-based. The note with it: NCI-H460, 48 h. A digest of the protocol:
as §1

The test system of the next test is HepG2. Briefly: Cytotoxicity against human HepG2 cells after 48 hrs by MTT assay. It counts as functional, cell-based. The note with it: HepG2, 48 h. A digest of the protocol: as §1
A further test relates to HeLa. Briefly: Cytotoxicity against human HeLa cells after 48 hrs by MTT assay. In kind it is functional, cell-based. A digest of the protocol: as §1
Test [1] in a line: Cytotoxicity against human SMMC-7404 cells after 48 hrs by MTT assay. The note with it: SMMC-7404, 48 h. It counts as functional, cell-based. A digest of the protocol:
as §1

For another test, the system named is HUVEC. Briefly: Cytotoxicity against human HUVEC cells after 48 hrs by MTT assay. In kind it is cell-based. A digest of the protocol:
as §1

The structures appear in SMILES notation. Where only a bound is given, the exact number is not on record here.

On to `Cc1ccc(NC(=O)[C@]23CC[C@@H](C)[C@H](C)[C@H]2C2=CC(=O)[C@@H]4[C@@]5(C)C[C@@H](O)[C@H](O)[C@@](C)(CO)[C@@H]5CC[C@@]4(C)[C@]2(C)CC3)cc1Cl`, for which the IC50 in the test with MGC-803 was 20.1 µM; with NCI-H460, 19.1 µM; in the test with HepG2, 18.4 µM; in the test on HeLa it was 16 µM; in test [1], 20.6 µM; in the test on HUVEC, over 100 µM.

Consider `C[C@H]1[C@H](C)CC[C@]2(C(=O)Nc3cccc(Cl)c3)CC[C@]3(C)C(=CC(=O)[C@@H]4[C@@]5(C)C[C@@H](O)[C@H](O)[C@@](C)(CO)[C@@H]5CC[C@]43C)[C@H]12`, for which the IC50 in the test on MGC-803 was 19.4 µM; in the test with NCI-H460, 24.4 µM; in the test with HepG2 it was 11.6 µM; in the test with HeLa, 14.2 µM; in test [1] it was 34.4 µM; in the test with HUVEC it was over 100 µM.

Regarding `C[C@H]1[C@H](C)CC[C@]2(C(=O)Nc3ccccc3F)CC[C@]3(C)C(=CC(=O)[C@@H]4[C@@]5(C)C[C@@H](O)[C@H](O)[C@@](C)(CO)[C@@H]5CC[C@]43C)[C@H]12`, the IC50 with MGC-803 was 19.9 µM; in the test on NCI-H460 it was 61.6 µM; in the test with HepG2, over 100 µM; in the test with HeLa, 32.5 µM; in test [1], 23.2 µM; with HUVEC, over 100 µM.

As for `C[C@H]1[C@H](C)CC[C@]2(C(=O)Nc3ccc(Cl)cc3)CC[C@]3(C)C(=CC(=O)[C@@H]4[C@@]5(C)C[C@@H](O)[C@H](O)[C@@](C)(CO)[C@@H]5CC[C@]43C)[C@H]12`, the IC50 with MGC-803 is 22.5 µM; in the test with NCI-H460, 12.8 µM; with HepG2, 29.8 µM; in the test on HeLa, 13.1 µM; in test [1], 17.2 µM; in the test on HUVEC it was over 100 µM.

In the case of `O=c1[nH]cc(F)c(=O)[nH]1` [FLUOROURACIL], the IC50 with HepG2 came to 30 µM; in test [1], 40.2 µM.

For the compound `C[C@H]1[C@H](C)CC[C@]2(C(=O)Nc3ccc(Br)c(F)c3)CC[C@]3(C)C(=CC(=O)[C@@H]4[C@@]5(C)C[C@@H](O)[C@H](O)[C@@](C)(CO)[C@@H]5CC[C@]43C)[C@H]12`, the IC50 is 16 µM with MGC-803; 16.4 µM in the test with NCI-H460; 28.4 µM in the test on HepG2; 9.71 µM in the test with HeLa; 17.4 µM in test [1]; over 100 µM with HUVEC.

With `C[C@H]1[C@H](C)CC[C@]2(C(=O)O)CC[C@]3(C)C(=CC[C@@H]4[C@@]5(C)C[C@@H](O)[C@H](O)[C@@](C)(CO)[C@@H]5CC[C@]43C)[C@H]12` [ASIATIC ACID], the IC50 in the test with MGC-803 is 22.6 µM; in the test with NCI-H460, 39.6 µM; in the test on HepG2, 34.9 µM; with HeLa, 37.3 µM; in test [1] it was 40.8 µM; in the test on HUVEC, over 100 µM.

With `COc1ccc(NC(=O)[C@]23CC[C@@H](C)[C@H](C)[C@H]2C2=CC(=O)[C@@H]4[C@@]5(C)C[C@@H](O)[C@H](O)[C@@](C)(CO)[C@@H]5CC[C@@]4(C)[C@]2(C)CC3)cc1`, the IC50 was 30.1 µM in the test on MGC-803; over 100 µM in the test on NCI-H460; 16.6 µM with HepG2; over 100 µM with HeLa; over 100 µM in test [1]; over 100 µM in the test with HUVEC.

In the case of `C[C@H]1[C@H](C)CC[C@]2(C(=O)Nc3ccccc3)CC[C@]3(C)C(=CC(=O)[C@@H]4[C@@]5(C)C[C@@H](O)[C@H](O)[C@@](C)(CO)[C@@H]5CC[C@]43C)[C@H]12`, the IC50 in the test with MGC-803 is over 100 µM; with NCI-H460, 12.2 µM; with HepG2, over 100 µM; with HeLa, 26.9 µM; in test [1] it was over 100 µM; in the test with HUVEC, over 100 µM.

For the compound `C[C@H]1[C@H](C)CC[C@]2(C(=O)Nc3ccc(Cl)c(Cl)c3)CC[C@]3(C)C(=CC(=O)[C@@H]4[C@@]5(C)C[C@@H](O)[C@H](O)[C@@](C)(CO)[C@@H]5CC[C@]43C)[C@H]12`, the IC50 was 13.9 µM in the test with MGC-803; 21.4 µM in the test with NCI-H460; 13.8 µM in the test with HepG2; 12.4 µM in the test on HeLa; 17.2 µM in test [1]; over 100 µM in the test on HUVEC.

On to `COc1ccccc1NC(=O)[C@]12CC[C@@H](C)[C@H](C)[C@H]1C1=CC(=O)[C@@H]3[C@@]4(C)C[C@@H](O)[C@H](O)[C@@](C)(CO)[C@@H]4CC[C@@]3(C)[C@]1(C)CC2`, for which the IC50 in the test on MGC-803 was 19 µM; in the test on NCI-H460 it was 18.4 µM; in the test on HepG2 it was 10.9 µM; in the test on HeLa it was 34.5 µM; in test [1] it was 16.2 µM; in the test with HUVEC, over 100 µM.

For the compound `Cc1cccc(NC(=O)[C@]23CC[C@@H](C)[C@H](C)[C@H]2C2=CC(=O)[C@@H]4[C@@]5(C)C[C@@H](O)[C@H](O)[C@@](C)(CO)[C@@H]5CC[C@@]4(C)[C@]2(C)CC3)c1`, the IC50 in the test with MGC-803 was 21.2 µM; in the test on NCI-H460 it was 21.8 µM; in the test with HepG2 it was 19.4 µM; in the test on HeLa, 14.6 µM; in test [1] it was 16.1 µM; with HUVEC, over 100 µM.

For the compound `Cc1ccc(C)c(NC(=O)[C@]23CC[C@@H](C)[C@H](C)[C@H]2C2=CC(=O)[C@@H]4[C@@]5(C)C[C@@H](O)[C@H](O)[C@@](C)(CO)[C@@H]5CC[C@@]4(C)[C@]2(C)CC3)c1`, the IC50 in the test with MGC-803 was 20.7 µM; in the test with NCI-H460 it was 27.5 µM; with HepG2, 25.5 µM; with HeLa, 16 µM; in test [1], 15.7 µM; in the test with HUVEC, over 100 µM.

Turning to `C[C@H]1[C@H](C)CC[C@]2(C(=O)Nc3cccc4ccccc34)CC[C@]3(C)C(=CC(=O)[C@@H]4[C@@]5(C)C[C@@H](O)[C@H](O)[C@@](C)(CO)[C@@H]5CC[C@]43C)[C@H]12`, the IC50 with MGC-803 is 19.9 µM; in the test with NCI-H460, 16.6 µM; in the test with HepG2, 21.3 µM; in the test on HeLa it was 14 µM; in test [1], 20.4 µM; in the test with HUVEC, over 100 µM.

`C[C@H]1[C@H](C)CC[C@]2(C(=O)Nc3ccc(F)cc3)CC[C@]3(C)C(=CC(=O)[C@@H]4[C@@]5(C)C[C@@H](O)[C@H](O)[C@@](C)(CO)[C@@H]5CC[C@]43C)[C@H]12`: the concentration for half-maximal inhibition (IC50) with MGC-803 was 26.6 µM; with NCI-H460 it was 31.9 µM; in the test with HepG2 it was over 100 µM; in the test on HeLa, 20.8 µM; in test [1], over 100 µM; with HUVEC, over 100 µM.

`COc1cccc(NC(=O)[C@]23CC[C@@H](C)[C@H](C)[C@H]2C2=CC(=O)[C@@H]4[C@@]5(C)C[C@@H](O)[C@H](O)[C@@](C)(CO)[C@@H]5CC[C@@]4(C)[C@]2(C)CC3)c1`: the IC50 with MGC-803 is 24.3 µM; in the test on NCI-H460, 23.1 µM; in the test on HepG2, 8.89 µM; in the test with HeLa, 17.8 µM; in test [1], 23.5 µM; in the test with HUVEC it was over 100 µM.

For the compound `C[C@H]1[C@H](C)CC[C@]2(C(=O)Nc3ccc(F)c(Cl)c3)CC[C@]3(C)C(=CC(=O)[C@@H]4[C@@]5(C)C[C@@H](O)[C@H](O)[C@@](C)(CO)[C@@H]5CC[C@]43C)[C@H]12`, the IC50 is 14.1 µM in the test with MGC-803; 24.2 µM in the test with NCI-H460; 19.4 µM in the test with HepG2; 14.2 µM in the test with HeLa; 19.1 µM in test [1]; over 100 µM with HUVEC.

`Cc1ccc(NC(=O)[C@]23CC[C@@H](C)[C@H](C)[C@H]2C2=CC(=O)[C@@H]4[C@@]5(C)C[C@@H](O)[C@H](O)[C@@](C)(CO)[C@@H]5CC[C@@]4(C)[C@]2(C)CC3)cc1`: the IC50 was 14.6 µM in the test on MGC-803; 30.2 µM in the test on NCI-H460; 22.6 µM with HepG2; 32.5 µM in the test with HeLa; over 100 µM in test [1]; over 100 µM with HUVEC.

Consider `Cc1cc(Br)ccc1NC(=O)[C@]12CC[C@@H](C)[C@H](C)[C@H]1C1=CC(=O)[C@@H]3[C@@]4(C)C[C@@H](O)[C@H](O)[C@@](C)(CO)[C@@H]4CC[C@@]3(C)[C@]1(C)CC2`, for which the IC50 in the test on MGC-803 was 14.6 µM; in the test on NCI-H460, 23.8 µM; in the test with HepG2 it was 22.8 µM; with HeLa, 15.7 µM; in test [1] it was 17 µM; in the test with HUVEC, over 100 µM.

On to `C[C@H]1[C@H](C)CC[C@]2(C(=O)Nc3cccc(Br)c3)CC[C@]3(C)C(=CC(=O)[C@@H]4[C@@]5(C)C[C@@H](O)[C@H](O)[C@@](C)(CO)[C@@H]5CC[C@]43C)[C@H]12`, for which the IC50 was 15.5 µM with MGC-803; 24.8 µM in the test with NCI-H460; 20.4 µM in the test with HepG2; 16.2 µM in the test on HeLa; 22.4 µM in test [1]; over 100 µM in the test with HUVEC.

In the case of `C[C@H]1[C@H](C)CC[C@]2(C(=O)Nc3ccc(Br)cc3)CC[C@]3(C)C(=CC(=O)[C@@H]4[C@@]5(C)C[C@@H](O)[C@H](O)[C@@](C)(CO)[C@@H]5CC[C@]43C)[C@H]12`, the IC50 was 20.6 µM with MGC-803; 31.2 µM in the test with NCI-H460; 21.3 µM in the test with HepG2; 18.5 µM in the test on HeLa; over 100 µM in test [1]; over 100 µM in the test with HUVEC.

One may read the IC50 as the concentration at which inhibition is half-maximal.
